Screens: PubChem BioAssay, several laboratories
TAAR1 antag = human TAAR1 antagonism. 360,000 tested, 1.5% active. CHO RD-HGA16 TAAR1, Fluo-8 calcium fluorescence, antagonist. inhibition, % at 3 µM. Q96RJ0;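 active = inhibition above a per-plate cutoff, the mean inhibition of test compounds on that plate plus 3 SD, cut at about 49% in these data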;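 note: 0% = DMSO plus EC80 beta-PEA response and 100% = DMSO alone without agonist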
Target sequence (Q96RJ0 whole entry, looked up): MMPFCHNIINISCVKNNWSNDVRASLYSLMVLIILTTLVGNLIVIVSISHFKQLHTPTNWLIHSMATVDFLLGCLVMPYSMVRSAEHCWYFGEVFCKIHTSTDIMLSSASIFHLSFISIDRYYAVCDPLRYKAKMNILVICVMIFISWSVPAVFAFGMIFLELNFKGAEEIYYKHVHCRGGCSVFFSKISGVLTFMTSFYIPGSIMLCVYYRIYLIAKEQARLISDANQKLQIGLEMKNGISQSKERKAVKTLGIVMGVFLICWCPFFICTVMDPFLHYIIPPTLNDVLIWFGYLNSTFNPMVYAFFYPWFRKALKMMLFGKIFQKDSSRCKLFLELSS
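test system = CHO RD-HGA16 cells bearing hTAAR1 | replication = singlicate | controls = DMSO-only wells and EC80 β-PEA-stimulated wells | reagent = EC80 β-phenethylamine stimulus | read-out basis = percent inhibition of PEA-evoked calcium signal, max/basal emission ratio | schedule = seeding 17-24 h prior, 75-min 37 °C, 30-min RT dye loading | signal = kinetic Fluo-8 calcium fluorescence measurement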
TAAR1 ag = human TAAR1 agonism | activation, % at 3 µM | 360,000 tested, 0.99% active | Q96RJ0 | CHO RD-HGA16 TAAR1, Fluo-8 calcium fluorescence; vehicle wells 0%, saturating PEA agonist 100%;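 active = activation above the mean activation of all test compounds in the run plus 3 SD, cut at about 38% in these data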
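System: CHO RD-HGA16 cells carrying human TAAR1 plus Gα16; Incubation: 17-24 h seeding, 75 min 37 °C dye, 30 min RT; Measured by: Fluo-8 fluorescence, 5 s baseline then 140 s kinetic read; Control set: DMSO and PEA EC100; Replication: single well for each compound.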
DAGLB inhibitor = diacylglycerol lipase beta (human) inhibition; inhibition, % at 5.17 µM; 340,000 tested, 0.059% active; HEK293T DAGLB membrane lysate, EnzChek fluorogenic substrate; Q8NCG7; in the data active = inhibition above about 34%;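 note: 0% = enzyme with vehicle and 100% = wells lacking enzyme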
MPTP block = blocks calcium-induced mitochondrial swelling; isolated mouse mitochondria, Ca2+ swelling absorbance, 30 min; inhibition, % at 10 µM; 360,000 tested, 1.4% active;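 active = inhibition of 50% or more, scaled per plate between neutral and stimulator controls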;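 note: 0% = DMSO wells given calcium and 100% = 1 mM EGTA wells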
GPR7 antagonist = blocks human GPR7 receptor signaling; GPR7-expressing cells, fluorescence antagonist assay; inhibition, % at 4.4 µM; P48145; 290,000 tested, 1.1% active; AID 1861; in the data active = inhibition above about 16%, passing the limit was not always enough;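 note: cells stimulated with the agonist NPW; 0% = agonist with vehicle and 100% = vehicle without agonist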
Target sequence (P48145 whole entry, looked up): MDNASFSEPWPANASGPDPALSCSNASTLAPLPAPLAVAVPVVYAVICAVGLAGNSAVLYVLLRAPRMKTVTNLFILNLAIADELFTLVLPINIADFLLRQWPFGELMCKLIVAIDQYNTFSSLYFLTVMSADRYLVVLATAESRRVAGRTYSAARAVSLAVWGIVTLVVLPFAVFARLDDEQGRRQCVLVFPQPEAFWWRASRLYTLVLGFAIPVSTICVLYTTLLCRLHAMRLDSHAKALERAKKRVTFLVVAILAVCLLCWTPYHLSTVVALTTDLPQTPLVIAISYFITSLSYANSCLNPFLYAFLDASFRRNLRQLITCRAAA
TAAR1 ag conf = confirmation of human TAAR1 agonists; shares compounds with TAAR1 ag; CHO RD-HGA16 TAAR1, Fluo-8 calcium fluorescence; scaled: DMSO 0%, maximal phenethylamine 100%; activation, % at 3 µM; 2,400 tested, 82% active; AID 651783;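 active = activation above a cutoff set at the run's mean compound activation plus 3 SD, cut at about 39% in these data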
Ga16 ag counter = counter-screen for TAAR1 agonists: nonselective agonists in parental cells. shares compounds with TAAR1 ag. CHO-Ga16 parental, Fluo-8 calcium fluorescence; normalized to maximal ATP response, DMSO zero. activation, % at 3 µM. 2,400 tested, 50% active;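 active = activation above the run cutoff, the mean activation over all tested wells plus 3 SD, cut at about 12% in these data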;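 note: 0% = DMSO wells and 100% = maximal ATP response on the peak over basal ratio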
TAAR1 desens = counter-screen for human TAAR1 agonists: agonists that desensitize TAAR1; shares compounds with TAAR1 ag; CHO RD-HGA16 hTAAR1, Fluo-8 calcium, beta-PEA response inhibition; inhibition, % at 3 µM; 2,400 tested, 46% active;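 active = inhibition above the run cutoff, the mean inhibition of all test compounds plus 3 SD, cut at about 49% in these data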;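 note: beta-PEA stimulus applied at its EC80; loss of beta-PEA calcium signal after compound pretreatment read as receptor desensitization; 0% = DMSO with beta-PEA at EC80 and 100% = DMSO alone without agonist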
Ga16 nonsel ant = nonselective Ga16 antagonism, counter-screen | shares compounds with TAAR1 ag | CHO-Ga16 ATP-induced calcium, Fluo-8 fluorescence | inhibition, % at 3 µM | 2,400 tested, 39% active | AID 651952;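 active = inhibition above the plate's mean compound inhibition plus 3 SD, computed per plate, cut at about 22% in these data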;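 note: 0% = EC80 ATP with DMSO and 100% = DMSO wells without ATP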
Starred values were filed as active, the others as inactive; x = not tested or not shown. Hits are enriched below; roughly 4% of the tested compounds scored in any of these assays.

SMILES	TAAR1 antag	TAAR1 ag	DAGLB inhibitor	MPTP block	GPR7 antagonist	TAAR1 ag conf	Ga16 ag counter	TAAR1 desens	Ga16 nonsel ant
C(=N\N1CCN(Cc2ccccc2)CC1)/c1ccc(-c2ccccc2)cc1	-23	3	-6	-1	5	x	x	x	x
CC1(C)OC(C)(C)C(=N/O)/C1=N\N	-20	3	x	x	x	x	x	x	x
CCOc1ccc(-c2c(C(=O)N/N=C/c3ccc(C)cc3)nnn2-c2nonc2N)cc1	34	122*	-4	4	-22	118*	73*	76*	48*
Cc1ccc(OCC(=O)Nc2ccc(NC(=O)c3ccccc3)c(C)c2)cc1	44	44*	1	-1	-11	52*	21*	63*	19
CC1(C(=O)NS(=O)(=O)Cc2cccc(Cl)c2)CCN1C(=O)C1(c2ccc(Cl)cc2)CCC1 (centres undefined)	17	2	x	2	x	x	x	x	x
Cc1ccc(C)c2[nH]c(=O)c(C(c3nnnn3Cc3ccco3)N3CCc4ccccc4C3)cc12 (centres undefined)	45	52*	5	-4	-12	58*	3	7	5
CC1(C)C(=O)Nc2ccccc2N1C(=O)COC(=O)Cc1ccc(Cl)c(Cl)c1	33	2	-2	0	x	x	x	x	x
COc1ccccc1Nc1nc(N)nc(CN2CCc3ccccc3C2)n1	-8	43*	-1	0	-11	54*	1	-3	6
O=C(Nc1ccc(Cl)c(Cl)c1)Nc1ccccc1C(=O)O	23	15	4	28	-13	x	x	x	x
COC(=O)c1cnc(Nc2nc(C(N)Cc3ccccc3)cs2)nc1C(F)(F)F (centres undefined)	43	63*	x	4	x	50*	27*	31	23*
Cc1onc(-c2ccccc2)c1C(=O)NNC(=S)NC(=O)/C=C/c1cccs1	69*	115*	11	15	-9	107*	94*	79*	62*
COc1cc2c(cc1OC)/C(=C/C(=O)OCc1ccccc1)OC2	-3	13	x	-1	x	x	x	x	x
COc1cc(NC(=S)N2CCc3ccccc3C2)cc(OC)c1	7	49*	4	2	-15	62*	1	22	9
CCOC(=O)C1=CCC(c2ccccc2)N(S(=O)(=O)c2ccc(C)cc2)[C@H]1CC (some centres undefined)	18	-2	x	1	x	x	x	x	x
NNc1nnc2c3cc(F)ccc3n(CCc3ccccc3)c2n1	-23	-2	4	1	1	x	x	x	x
CC(=O)NCCNc1nc(NCc2ccccc2)nc2ccsc12	92*	91*	x	0	x	109*	23*	101*	53*
O=C(O)c1ccc(N/N=C/C2=Cc3ccccc3OC2)cc1	8	89*	3	1	-24	54*	39*	33	17
N#Cc1cc(C(=O)c2ccccc2O)cn(-c2nccs2)c1=O	71*	126*	-35	46	13	90*	84*	65*	59*
CCCc1cnc(Nc2nc(C(N)Cc3ccc(C(F)(F)F)cc3)cs2)nc1 (centres undefined)	34	68*	x	5	x	80*	63*	54*	59*
CCOc1ccc(/C=N/NC(=O)c2nnn(-c3nonc3N)c2-c2cccs2)cc1	70*	125*	0	-2	-16	120*	91*	76*	46*
Cc1ccc(NC(=O)c2cc(-c3cc(Cl)ccc3O)n[nH]2)cc1C	-4	0	5	5	10	x	x	x	x
COc1ccc(CCNC(=O)C2CC=CCC2C(=O)O)cc1 (centres undefined)	-29	50*	-1	-1	-20	60*	5	14	7
CCN(CC)CC(=O)Nc1ccc2c(c1)N(C(=O)CN(CC)CC)c1ccccc1CC2	-15	9	3	0	1	x	x	x	x
COc1ccc(CCn2c(C3CCCCC3)nc3c(c(=O)c4ccccc4n3C)c2=O)cc1	96*	111*	x	29	-14	65*	61*	78*	64*
COC(=O)c1sc(-c2ccc(Cl)cc2)cc1NC(=O)CSCC(=O)O	2	10	3	-3	-15	x	x	x	x
SMILES	TAAR1 antag	TAAR1 ag	DAGLB inhibitor	MPTP block	GPR7 antagonist	TAAR1 ag conf	Ga16 ag counter	TAAR1 desens	Ga16 nonsel ant
O=C(c1cc(-c2ccccc2O)on1)N1CCc2ccccc2C1	31	3	-3	3	-15	x	x	x	x
CC(=O)c1ccc2c(c1)CC1(C2)Cc2cc3c(cc2C1)C(=O)CC3 (centres undefined)	33	2	-3	1	x	x	x	x	x
O=C(Nc1ccc2oc(-c3ccncc3)nc2c1)c1ccccc1F	13	50*	5	3	-6	5	20*	-1	14
COCOc1ccc(-c2ncc(OC)nc2NC(=O)c2cc(C)oc2C)cc1	-2	0	x	0	x	x	x	x	x
CC(C)CNc1cccc2c1S(=O)(=O)N[C@@H](CC(C)C)CO2	-11	1	x	x	x	x	x	x	x
COc1ccc(-c2nnn3c2C2c4cc(-c5cccc(F)c5)ccc4CCN2C(=O)C3)cc1 (centres undefined)	-27	9	x	x	x	x	x	x	x
COc1ccc(NC(=O)CCSc2ccc3ccccc3n2)cc1	0	-2	-6	1	-6	x	x	x	x
c1ccc(C2OCC3(CO2)COC(c2ccccc2)OC3)cc1 (centres undefined)	1	59*	-11	0	-17	3	4	4	2
O=C(Nc1nnc(-c2cccs2)o1)c1cccc(C(F)(F)F)c1	34	90*	9	-24	7	45*	51*	19	25*
O=C(NCC1CCCO1)c1ccc(NC(=O)c2ccc(Br)cc2)cc1 (centres undefined)	-31	78*	x	-1	x	95*	8	71*	7
Cc1ccc(Cn2cc(CN3CC(N4CCSCC4)CS3(=O)=O)nn2)cc1 (centres undefined)	-27	7	x	0	x	x	x	x	x
O=c1cc(CO)oc(C(Nc2ccccn2)c2cccc(F)c2)c1O (centres undefined)	-8	0	4	-2	-15	x	x	x	x
COc1ccc(C(=O)Nc2nc(OCC(F)(F)F)cnc2/C=C\c2ccccc2)c(OC)c1	-10	1	x	-1	x	x	x	x	x
COC(=O)[C@@]12C[C@@H](CC(=O)NCC3CCCCC3)C(=O)N(Cc3ccc4c(c3)OCO4)C1=CCC(C)(C)C2	-12	1	x	13	x	x	x	x	x
O=c1nc(N2CCCC2)nc(Nc2ccccc2)[nH]1	x	x	3	2	-17	x	3	x	5
